Laboratory results taken from ChEMBL document CHEMBL1133091, “Syntheses and structure-activity relationships of 5,6,7, 8-tetrahydro-5,5,8,8-tetramethyl-2-quinoxaline derivatives with retinoic acid receptor alpha agonistic activity” (J Med Chem, 2000).

Columns and labels:
[1] = target: T1, Retinoic acid receptor beta (Homo sapiens) (UniProt P10826); assay: Transcriptional activation of Retinoic Acid Receptor beta (RAR beta); assay type: functional
T1 sequence (whole entry): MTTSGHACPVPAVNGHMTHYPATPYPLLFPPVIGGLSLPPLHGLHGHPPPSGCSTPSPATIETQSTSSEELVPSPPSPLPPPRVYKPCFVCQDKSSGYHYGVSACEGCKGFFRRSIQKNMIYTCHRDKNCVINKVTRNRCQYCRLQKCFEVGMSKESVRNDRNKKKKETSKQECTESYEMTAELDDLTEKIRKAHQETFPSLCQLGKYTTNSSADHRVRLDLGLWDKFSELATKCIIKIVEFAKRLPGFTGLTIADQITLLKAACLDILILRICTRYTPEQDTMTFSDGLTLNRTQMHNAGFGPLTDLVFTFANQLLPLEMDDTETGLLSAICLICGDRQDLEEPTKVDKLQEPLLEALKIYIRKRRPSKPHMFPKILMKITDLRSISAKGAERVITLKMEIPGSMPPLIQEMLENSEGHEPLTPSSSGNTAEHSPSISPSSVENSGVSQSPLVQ
Summary of the method: (§1)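 Receptor and reporter vectors were lipofected into COS-1 cells. After 4 h the medium was changed to DMEM/10% FBS for 20 h. Cells were reseeded at 3 × 10⁴/well and compounds added 6 h later, in log dilutions from 3.0 × 10^-6 to 1.0 × 10^-10 M in duplicate. Supernatant PLAP activity was read after 48 h. EC30 (30% of maximal response) was normalized to ATRA.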

[2] = target: T2, Retinoic acid receptor beta (Homo sapiens, UniProt P10826); assay: Binding affinity for Retinoic Acid Receptor beta (RAR beta)
T2 sequence (P10826 whole entry): T1 sequence (whole entry)
Summary of the method: (§2)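 Competitive binding to each RAR isoform using [³H]ATRA as radioligand. IC50 for each receptor was divided by the ATRA IC50 on the same receptor to give relative IC50 (mean ± SEM). Values were labelled not detectable when relative IC50 > 1000.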

[3] = target: T3, Retinoic acid receptor alpha (Homo sapiens, UniProt P10276); assay: (§3) Binding affinity for Retinoic Acid Receptor alpha (RAR alpha)
T3 sequence (P10276 whole entry): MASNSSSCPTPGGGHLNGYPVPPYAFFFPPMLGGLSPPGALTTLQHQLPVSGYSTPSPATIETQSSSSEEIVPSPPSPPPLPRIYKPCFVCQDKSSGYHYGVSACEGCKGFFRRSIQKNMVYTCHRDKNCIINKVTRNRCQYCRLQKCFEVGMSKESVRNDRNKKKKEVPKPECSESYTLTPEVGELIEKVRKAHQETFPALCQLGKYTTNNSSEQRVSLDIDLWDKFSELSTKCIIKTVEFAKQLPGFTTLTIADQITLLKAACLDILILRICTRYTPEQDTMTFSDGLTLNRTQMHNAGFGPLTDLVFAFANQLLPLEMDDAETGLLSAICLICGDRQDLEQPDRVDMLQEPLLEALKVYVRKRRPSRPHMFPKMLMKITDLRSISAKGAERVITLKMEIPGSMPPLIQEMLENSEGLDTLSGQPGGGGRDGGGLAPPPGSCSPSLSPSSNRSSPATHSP
Summary of the method: (§4)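 Competitive binding to individual RAR isoforms with [3H]ATRA as radioligand. IC50 for each receptor divided by the ATRA IC50 and reported as relative IC50 (mean ± SEM). nd means relative IC50 > 1000.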

[4] = target: T4, Retinoic acid receptor gamma (Homo sapiens) (UniProt P13631); assay: (§5) Transcriptional activation of Retinoic Acid Receptor gamma (RAR gamma); assay type: functional; summary of the method: as §1
T4 sequence (whole entry): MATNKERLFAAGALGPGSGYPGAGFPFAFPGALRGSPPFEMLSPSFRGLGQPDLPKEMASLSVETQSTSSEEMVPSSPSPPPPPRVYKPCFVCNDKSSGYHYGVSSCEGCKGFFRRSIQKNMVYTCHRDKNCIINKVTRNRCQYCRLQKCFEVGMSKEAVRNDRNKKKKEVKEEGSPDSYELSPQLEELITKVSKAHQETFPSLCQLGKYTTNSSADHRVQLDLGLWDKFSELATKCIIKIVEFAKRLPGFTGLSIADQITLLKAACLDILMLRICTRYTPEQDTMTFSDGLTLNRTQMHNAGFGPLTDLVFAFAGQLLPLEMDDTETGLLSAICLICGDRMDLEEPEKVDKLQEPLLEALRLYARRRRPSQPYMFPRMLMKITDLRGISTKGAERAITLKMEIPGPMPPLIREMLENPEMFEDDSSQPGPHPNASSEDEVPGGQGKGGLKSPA

[5] = target: T5, Retinoic acid receptor gamma (Homo sapiens, UniProt P13631); assay: Binding affinity for Retinoic Acid Receptor gamma (RAR gamma); summary of the method: as §4
T5 sequence (P13631 whole entry): T4 sequence (whole entry)

[6] = target: T6, Retinoic acid receptor alpha (Homo sapiens) (UniProt P10276); assay: Transcriptional activation of Retinoic Acid Receptor alpha (RAR alpha); assay type: functional; summary of the method: as §1
T6 sequence (whole entry): T3 sequence (P10276 whole entry)

[7] = target: T6, Retinoic acid receptor alpha (Homo sapiens); settings: HL-60
[8] = target: T3, Retinoic acid receptor alpha; assay: Binding affinity for Retinoic Acid Receptor alpha (RAR alpha).; summary of the method: as §4
[9] = target: T1, Retinoic acid receptor beta (Homo sapiens); assay: Transcriptional activation in COS-1 cells expressing Retinoic Acid Receptor beta (RAR beta); assay type: functional, cell-based; summary of the method: as §1
[10] = target: T4, Retinoic acid receptor gamma (Homo sapiens); assay: Transcriptional activation in COS-1 cells expressing Retinoic Acid Receptor gamma (RAR gamma); assay type: functional, cell-based
Summary of the method: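 Receptor and reporter vectors were lipofected into COS-1 cells for 4 h, then cultured 20 h in DMEM/10% FBS. Cells were reseeded at 3 × 10⁴ per well. After 6 h, compound was added in log dilutions from 1.0 × 10^-10 to 3.0 × 10^-6 M in duplicate. Supernatant PLAP activity was read after 48 h. EC30 was normalised to ATRA EC30 (mean ± SEM).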

[11] = target: T5, Retinoic acid receptor gamma; assay: Binding affinity for Retinoic acid receptor gamma; summary of the method: as §2
[12] = target: T6, Retinoic acid receptor alpha (Homo sapiens); assay: Transcriptional activation in COS-1 cells expressing Retinoic Acid Receptor alpha (RAR alpha); assay type: functional, cell-based; summary of the method: as §1
[13] = target: T4, Retinoic acid receptor gamma (Homo sapiens); assay: as §5; summary of the method: as §1
[14] = target: T6, Retinoic acid receptor alpha (Homo sapiens); assay: Induction of HL-60 cell differentiation at Retinoic Acid Receptor alpha (RAR alpha); assay type: functional, cell-based
Summary of the method: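 HL60 cells (1 × 10⁵ in 1 mL RPMI1640) were exposed to compounds for 5 days, in log dilutions from 1.0 × 10^-5 to 1.0 × 10^-12 M in duplicate. Differentiation was read as cell-surface CD11b expression by FACS. Values are averages of at least two experiments.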

[15] = target: T6, Retinoic acid receptor alpha (Homo sapiens); settings: COS-1
[16] = target: T3, Retinoic acid receptor alpha; assay: as §3; remark: listed apart in the source

SMILES	EC30 [1]	IC50 [2]	IC50 [3]	EC30 [4]	IC50 [5]	EC30 [6]	ED30 [7]	other results
CC1(C)CCC(C)(C)c2nc(C(=O)Nc3ccc(C(=O)O)cc3)cnc21	0.4 nM	140 nM		1.6 nM		0.15 nM	0.87 nM	IC50 [8]: 40 nM
CC1(C)CCC(C)(C)c2nc(-c3cc(-c4ccc(C(=O)O)cc4)[nH]n3)cnc21	0.85 nM	290 nM		3.9 nM		1.7 nM	2.1 nM	
CC1(C)CCC(C)(C)c2nc(-c3ccc(-c4ccc(C(=O)O)cc4)s3)cnc21	0.73 nM	36 nM	130 nM	2.1 nM	17 nM	15 nM	40 nM	
CC1(C)CCC(C)(C)c2nc(-c3ccc(-c4ccc(C(=O)O)cc4)[nH]3)cnc21		230 nM	2.2 nM				0.11 nM	EC30 [9]: 2.5 nM; EC30 [10]: 20 nM; IC50 [11]: 310 nM; EC30 [12]: 0.32 nM
CC1(C)CCC(C)(C)c2cc(C(=O)Nc3ccc(C(=O)O)cc3)ccc21								EC30 [9]: 12 nM; EC30 [10]: 33 nM
CC1(C)CCC(C)(C)c2nc(-c3csc(-c4ccc(C(=O)O)cc4)n3)cnc21	0.39 nM	21 nM	83 nM	0.34 nM	3.6 nM	5.2 nM	11 nM	
CC1(C)CCC(C)(C)c2cc(NC(=O)c3ccc(C(=O)O)cc3)ccc21								EC30 [9]: 48 nM; EC30 [10]: 150 nM
Cn1c(-c2ccc(C(=O)O)cc2)ccc1-c1cnc2c(n1)C(C)(C)CCC2(C)C	14 nM					38 nM		EC30 [13]: 120 nM; ED30 [14]: 240 nM
CC1(C)CCC(C)(C)c2cc(-c3ccc(-c4ccc(C(=O)O)cc4)[nH]3)ccc21		100 nM					0.54 nM	EC30 [9]: 3.9 nM; EC30 [10]: 3.5 nM; EC30 [15]: 0.34 nM; IC50 [11]: 21 nM; IC50 [16]: 0.45 nM
CC1(C)CCC(C)(C)c2nc(-c3c[nH]c(-c4ccc(C(=O)O)cc4)n3)cnc21	40 nM					80 nM		EC30 [13]: 39 nM; ED30 [14]: 20 nM

Now from value to molecule, other results behind:

EC30 [1]	IC50 [2]	IC50 [3]	EC30 [4]	IC50 [5]	EC30 [6]	ED30 [7]	SMILES	other results
0.5 nM	4.5 nM	2.4 nM	0.72 nM	2 nM	0.87 nM	9.5 nM	CC1(C)CCC(C)(C)c2nc(-c3cc(-c4ccc(C(=O)O)cc4)cs3)cnc21	
0.18 nM	2.5 nM	19 nM	0.76 nM	27 nM	0.35 nM	0.21 nM	CC1(C)CCC(C)(C)c2nc(-c3cc(-c4ccc(C(=O)O)cc4)co3)cnc21	
0.38 nM	39 nM	32 nM	1.5 nM	4.6 nM	1.8 nM	2.1 nM	CC1(C)CCC(C)(C)c2nc(-c3ccc(-c4ccc(C(=O)O)cc4)o3)cnc21	
4.5 nM			1.6 nM	150 nM	11 nM	140 nM	CC1(C)CCC(C)(C)c2nc(-c3cc(-c4ccc(C(=O)O)cc4)c[nH]3)cnc21	
